Measurements as given in ChEMBL document CHEMBL1137333, “Synthesis, radiosynthesis, and biological evaluation of carbon-11 labeled 2beta-carbomethoxy-3beta-(3'-((Z)-2-haloethenyl)phenyl)nortropanes: candidate radioligands for in vivo imaging of the serotonin transporter with positron emission tomography” (J Med Chem, 2006).

Tests used:
[1] = system: Cynomolgus monkey; experiment: Ratio of uptake in caudate to cerebellum of anesthetized cynomolgus monkey after 65 mins; type: ADME, organism-based; conditions: in vivo
Procedure, shortened: (§1)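 Baseline microPET (Concorde P4) in anesthetized cynomolgus monkey after injection of the [11C]-labelled tracer. Regional time-activity curves were taken, and each region's uptake was divided by cerebellum uptake (low-SERT reference) at 65, 85 and 105 min postinjection.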

[2] = system: Cynomolgus monkey; experiment: Uptake in anesthetized cynomolgus monkey pons after 45.0 mins; type: ADME, organism-based; conditions: in vivo, 0.75 h
Procedure, shortened: (§2)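 Baseline microPET (Concorde P4) scan in anesthetized cynomolgus monkeys after injection of the carbon-11 labeled tracer, with no chase drug. Regional brain time-activity curves were followed over the scan. Tracer radiochemical purity and specific activity were determined by analytical HPLC at the time of injection.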

[3] = system: Cynomolgus monkey; experiment: Ratio of uptake in frontal to cerebellum of anesthetized cynomolgus monkey after 105 mins; type: ADME, organism-based; conditions: in vivo, 1.75 h; procedure, shortened: as §1
[4] = system: Cynomolgus monkey; experiment: Uptake in anesthetized cynomolgus monkey midbrain after 0.5 mins; type: ADME, organism-based; conditions: in vivo
Procedure, shortened: (§3)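 Baseline microPET scan (P4 scanner) of anesthetized cynomolgus monkeys after injection of the carbon-11 labelled nortropane tracer. Two baseline studies were run per tracer. Radioactivity was followed over time in regional brain time-activity curves.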

[5] = system: Cynomolgus monkey; experiment: Ratio of uptake in medulla to cerebellum of anesthetized cynomolgus monkey after 105 mins; type: ADME, organism-based; conditions: in vivo, 1.75 h; procedure, shortened: as §1
[6] = system: Cynomolgus monkey; experiment: Uptake in anesthetized cynomolgus monkey occipital after 55.0 mins; type: ADME, organism-based, Occipital cortex; conditions: in vivo; procedure, shortened: as §3
[7] = system: Cynomolgus monkey; experiment: Uptake in anesthetized cynomolgus monkey cerebellum after 1.5 mins; type: ADME, organism-based; conditions: in vivo, 0.025 h
Procedure, shortened: (§4)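 Baseline microPET (Concorde P4) regional brain time-activity curves in anesthetized cynomolgus monkey following injection of the [11C]-labelled tracer, with radioactivity followed over the scan.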

[8] = system: Cynomolgus monkey; experiment: Uptake in anesthetized cynomolgus monkey medulla after 2.5 mins; type: ADME, organism-based, Medulla of organ; conditions: in vivo; procedure, shortened: as §3
[9] = system: Cynomolgus monkey; experiment: Uptake in anesthetized cynomolgus monkey occipital after 85.0 mins; type: ADME, organism-based, Macaca mulatta, Occipital cortex; conditions: rhesus monkey, in vivo; procedure, shortened: as §3
[10] = system: Cynomolgus monkey; experiment: Uptake in anesthetized cynomolgus monkey frontal after 105.0 mins; type: ADME, organism-based, Frontal cortex; conditions: in vivo, 1.75 h; procedure, shortened: as §3
[11] = system: Cynomolgus monkey; experiment: Ratio of uptake in thalamus to cerebellum of anesthetized cynomolgus monkey after 85 mins; type: ADME, organism-based; conditions: in vivo; procedure, shortened: as §1
[12] = system: Cynomolgus monkey; experiment: Ratio of uptake in medulla to cerebellum of anesthetized cynomolgus monkey after 65 mins; type: ADME, organism-based; conditions: in vivo; procedure, shortened: as §1
[13] = system: Cynomolgus monkey; experiment: Ratio of uptake in midbrain to cerebellum of anesthetized cynomolgus monkey after 65 mins; type: ADME, organism-based; conditions: in vivo; procedure, shortened: as §1
[14] = system: Cynomolgus monkey; experiment: Uptake in anesthetized cynomolgus monkey pons after 15.5 mins; type: ADME, organism-based; conditions: in vivo; procedure, shortened: as §2
[15] = system: Cynomolgus monkey; experiment: Uptake in anesthetized cynomolgus monkey caudate after 45.0 mins; type: ADME, organism-based, Caudate nucleus; conditions: in vivo, 0.75 h; procedure, shortened: as §4
[16] = system: Cynomolgus monkey; experiment: Uptake in anesthetized cynomolgus monkey thalamus after 115.0 mins; type: ADME, organism-based; conditions: in vivo; procedure, shortened: as §2
[17] = system: Cynomolgus monkey; experiment: Ratio of uptake in putamen to cerebellum of anesthetized cynomolgus monkey after 105 mins; type: ADME, organism-based; conditions: in vivo, 1.75 h; procedure, shortened: as §1
[18] = system: Cynomolgus monkey; experiment: Uptake in anesthetized cynomolgus monkey medulla after 115.0 mins; type: ADME, organism-based, Medulla of organ; conditions: in vivo; procedure, shortened: as §3
[19] = system: Cynomolgus monkey; experiment: Uptake in anesthetized cynomolgus monkey putamen after 9.5 mins; type: ADME, organism-based; conditions: in vivo; procedure, shortened: as §2
[20] = system: Cynomolgus monkey; experiment: Uptake in anesthetized cynomolgus monkey frontal after 3.5 mins; type: ADME, organism-based, Frontal cortex; conditions: in vivo; procedure, shortened: as §3
[21] = system: Cynomolgus monkey; experiment: Uptake in anesthetized cynomolgus monkey midbrain after 27.5 mins; type: ADME, organism-based; conditions: in vivo; procedure, shortened: as §3
[22] = system: Cynomolgus monkey; experiment: Uptake in anesthetized cynomolgus monkey pons after 95.0 mins; type: ADME, organism-based; conditions: in vivo; procedure, shortened: as §2
[23] = system: Cynomolgus monkey; experiment: Uptake in anesthetized cynomolgus monkey medulla after 55.0 mins; type: ADME, organism-based, Medulla of organ; conditions: in vivo; procedure, shortened: as §3
[24] = system: Cynomolgus monkey; experiment: Uptake in anesthetized cynomolgus monkey cerebellum after 18.5 mins; type: ADME, organism-based, Macaca mulatta; conditions: rhesus monkey, in vivo; procedure, shortened: as §4
[25] = system: Cynomolgus monkey; experiment: Uptake in anesthetized cynomolgus monkey putamen after 12.5 mins; type: ADME, organism-based; conditions: in vivo; procedure, shortened: as §2
[26] = system: Cynomolgus monkey; experiment: Uptake in anesthetized cynomolgus monkey thalamus after 85.0 mins; type: ADME, organism-based; conditions: in vivo; procedure, shortened: as §2
[27] = system: Cynomolgus monkey; experiment: Uptake in anesthetized cynomolgus monkey pons after 18.5 mins; type: ADME, organism-based; conditions: in vivo; procedure, shortened: as §2
[28] = system: Cynomolgus monkey; experiment: Ratio of uptake in frontal to cerebellum of anesthetized cynomolgus monkey after 85 mins; type: ADME, organism-based; conditions: in vivo; procedure, shortened: as §1
[29] = system: Cynomolgus monkey; experiment: Uptake in anesthetized cynomolgus monkey thalamus after 45.0 mins; type: ADME, organism-based; conditions: in vivo, 0.75 h; procedure, shortened: as §2
[30] = system: Cynomolgus monkey; experiment: Uptake in anesthetized cynomolgus monkey pons after 55.0 mins; type: ADME, organism-based; conditions: in vivo; procedure, shortened: as §2
[31] = system: Cynomolgus monkey; experiment: Uptake in anesthetized cynomolgus monkey medulla after 9.5 mins; type: ADME, organism-based, Medulla of organ; conditions: in vivo; procedure, shortened: as §3
[32] = system: Cynomolgus monkey; experiment: Uptake in anesthetized cynomolgus monkey cerebellum after 115.0 mins; type: ADME, organism-based; conditions: in vivo; procedure, shortened: as §4
[33] = system: Cynomolgus monkey; experiment: Uptake in anesthetized cynomolgus monkey medulla after 0.5 mins; type: ADME, organism-based, Medulla of organ; conditions: in vivo; procedure, shortened: as §3
[34] = system: Cynomolgus monkey; experiment: Uptake in anesthetized cynomolgus monkey midbrain after 55.0 mins; type: ADME, organism-based; conditions: in vivo; procedure, shortened: as §3
[35] = system: Cynomolgus monkey; experiment: Uptake in anesthetized cynomolgus monkey frontal after 35.0 mins; type: ADME, organism-based, Frontal cortex; conditions: in vivo; procedure, shortened: as §3

[11CH3]OC(=O)[C@@H]1C2CCC(C[C@@H]1c1cccc(/C=C/I)c1)N2 (stereo not given in full)
Ratio [1]: 1.3 | Drug uptake [2]: 6.02 | Ratio [3]: 1.2 | Drug uptake [4]: 0.01 | Ratio [5]: 2.1 | Drug uptake [6]: 4.58 | Drug uptake [7]: 0.38 | Drug uptake [8]: 1.4 | Drug uptake [9]: 4 | Drug uptake [10]: 3.42 | Ratio [11]: 1.8 | Ratio [12]: 1.6 | Ratio [13]: 1.7 | Drug uptake [14]: 5.23 | Drug uptake [15]: 5.77 | Drug uptake [16]: 6.16 | Ratio [17]: 2.1 | Drug uptake [18]: 6.11 | Drug uptake [19]: 5.39 | Drug uptake [20]: 1.21 | Drug uptake [21]: 7.14 | Drug uptake [22]: 5.84 | Drug uptake [23]: 7.26 | Drug uptake [24]: 5.74 | Drug uptake [25]: 5.9 | Drug uptake [26]: 6.65 | Drug uptake [27]: 5.52 | Ratio [28]: 1.1 | Drug uptake [29]: 7.14 | Drug uptake [30]: 6.13 | Drug uptake [31]: 6.22 | Drug uptake [32]: 3.05 | Drug uptake [33]: 0.02 | Drug uptake [34]: 7.57 | Drug uptake [35]: 4.13
